Measured values taken from ChEMBL document CHEMBL5058577, “EUbOPEN Chemogenomics Library 2 (Multiplex)” (2022).

Tested on: U2OS
Test: Multiplex assay against U2OS
Assay type: toxicity, cell-based
Details: human
Method in brief: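 Cells were classed with CellPathfinder machine-learning gating, first as Hoechst high-intensity objects or normal cells, then (normal cells) as healthy, pyknosed or fragmented nuclei, and finally (pyknosed cells) as mitotic or apoptotic. Staining of live cells at seeding used Hoechst33342, BioTracker Green Microtubule Cytoskeleton Dye, MitoTracker Red and Annexin V Alexa Fluor 680, with imaging on a CQ1 microscope at 37°C and 5% CO2 after compound addition. Tubulin, mitochondrial-mass and membrane-permeability phenotypes are per cents of healthy-nucleus cells.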

[1] = 12 h, 1 µM, compound concentration 1 uM, replicate 1
[2] = 12 h, 1 µM, compound concentration 1 uM, replicate 2
[3] = 12 h, 10 µM, compound concentration 10 uM, replicate 1
[4] = 12 h, 10 µM, compound concentration 10 uM, replicate 2
[5] = 24 h, 1 µM, compound concentration 1 uM, replicate 1
[6] = 24 h, 1 µM, compound concentration 1 uM, replicate 2
[7] = 24 h, 10 µM, compound concentration 10 uM, replicate 1
[8] = 24 h, 10 µM, compound concentration 10 uM, replicate 2
[9] = 48 h, 1 µM, compound concentration 1 uM, replicate 1
[10] = 48 h, 1 µM, compound concentration 1 uM, replicate 2
[11] = 48 h, 10 µM, compound concentration 10 uM, replicate 1
[12] = 48 h, 10 µM, compound concentration 10 uM, replicate 2

In the case of CN1CCC(C(=O)c2cccc(NC(=O)c3c(F)cc(F)cc3F)n2)CC1, the “Population Apoptotic (%)” value [1] is reported as 90%, the “Population Fragmented Nuclei (%)” value [1] is reported as 20% and the “Population Healthy Nuclei (%)” value [1] is reported as 70%. For the same compound, the “Population Hoechst High Intensity Objects (%)” value [1] was 2%, the “Population Membrane Permeable-Phenotype (%)” value [1] was 8% and the “Population Mitochondria Different-Phenotype (%)” value [1] was 3%. The “Population Mitotic Cells (%)” value [1] was 10%, the “Population Normal (%)” value [1] was 97% and the “Population Pyknosed Nuclei (%)” value [1] was 9%. The “Population Tubulin-Different-Phenotype (%)” value [1] was 5%, the “Total Cell Count” value [1] was 218 and the “Population Apoptotic (%)” value [2] was 57%. For the same compound, the “Population Healthy Nuclei (%)” value [2] was 71%, the “Population Hoechst High Intensity Objects (%)” value [2] was 1% and the “Population Membrane Permeable-Phenotype (%)” value [2] was 9%. For the same compound, the “Population Mitochondria Different-Phenotype (%)” value [2] was 11%, the “Population Mitotic Cells (%)” value [2] was 42% and the “Population Normal (%)” value [2] was 98%. The “Population Pyknosed Nuclei (%)” value [2] was 7%, the “Population Tubulin-Different-Phenotype (%)” value [2] was 6% and the “Total Cell Count” value [2] was 89. For the same compound, the “Population Apoptotic (%)” value [3] was 65%, the “Population Fragmented Nuclei (%)” value [3] was 27% and the “Population Healthy Nuclei (%)” value [3] was 63%. For the same compound, the “Population Hoechst High Intensity Objects (%)” value [3] was 1%, the “Population Membrane Permeable-Phenotype (%)” value [3] was 14% and the “Population Mitochondria Different-Phenotype (%)” value [3] was 13%. The “Population Mitotic Cells (%)” value [3] was 34%, the “Population Normal (%)” value [3] was 98% and the “Population Pyknosed Nuclei (%)” value [3] was 9%. The “Population Tubulin-Different-Phenotype (%)” value [3] was 12%, the “Total Cell Count” value [3] was 270 and the “Population Apoptotic (%)” value [4] was 64%. The “Population Fragmented Nuclei (%)” value [4] was 14%, the “Population Healthy Nuclei (%)” value [4] was 68% and the “Population Membrane Permeable-Phenotype (%)” value [4] was 15%. The “Population Mitochondria Different-Phenotype (%)” value [4] was 18%, the “Population Mitotic Cells (%)” value [4] was 35% and the “Population Pyknosed Nuclei (%)” value [4] was 16%. The “Population Tubulin-Different-Phenotype (%)” value [4] was 15%, the “Total Cell Count” value [4] was 103 and the “Population Apoptotic (%)” value [5] was 85%. The “Population Fragmented Nuclei (%)” value [5] was 22%, the “Population Healthy Nuclei (%)” value [5] was 67% and the “Population Hoechst High Intensity Objects (%)” value [5] was 2%. For the same compound, the “Population Membrane Permeable-Phenotype (%)” value [5] was 4%, the “Population Mitochondria Different-Phenotype (%)” value [5] was 3% and the “Population Mitotic Cells (%)” value [5] was 14%. The “Population Normal (%)” value [5] was 97%, the “Population Pyknosed Nuclei (%)” value [5] was 9% and the “Population Tubulin-Different-Phenotype (%)” value [5] was 3%. The “Total Cell Count” value [5] was 284, the “Population Apoptotic (%)” value [6] was 72% and the “Population Fragmented Nuclei (%)” value [6] was 18%. The “Population Healthy Nuclei (%)” value [6] was 71%, the “Population Hoechst High Intensity Objects (%)” value [6] was 0% and the “Population Membrane Permeable-Phenotype (%)” value [6] was 6%. For the same compound, the “Population Mitochondria Different-Phenotype (%)” value [6] was 10%, the “Population Mitotic Cells (%)” value [6] was 27% and the “Population Normal (%)” value [6] was 99%. For the same compound, the “Population Tubulin-Different-Phenotype (%)” value [6] was 0%, the “Total Cell Count” value [6] was 113 and the “Population Apoptotic (%)” value [7] was 82%. The “Population Fragmented Nuclei (%)” value [7] was 21%, the “Population Healthy Nuclei (%)” value [7] was 68% and the “Population Hoechst High Intensity Objects (%)” value [7] was 2%. The “Population Membrane Permeable-Phenotype (%)” value [7] was 8%, the “Population Mitochondria Different-Phenotype (%)” value [7] was 9% and the “Population Mitotic Cells (%)” value [7] was 17%. The “Population Normal (%)” value [7] was 97%, the “Population Pyknosed Nuclei (%)” value [7] was 9% and the “Population Tubulin-Different-Phenotype (%)” value [7] was 5%. For the same compound, the “Total Cell Count” value [7] was 298, the “Population Apoptotic (%)” value [8] was 66% and the “Population Fragmented Nuclei (%)” value [8] was 15%. For the same compound, the “Population Hoechst High Intensity Objects (%)” value [8] was 5%, the “Population Membrane Permeable-Phenotype (%)” value [8] was 10% and the “Population Mitochondria Different-Phenotype (%)” value [8] was 15%. For the same compound, the “Population Mitotic Cells (%)” value [8] was 33%, the “Population Normal (%)” value [8] was 94% and the “Population Pyknosed Nuclei (%)” value [8] was 15%. The “Population Tubulin-Different-Phenotype (%)” value [8] was 10%, the “Total Cell Count” value [8] was 126 and the “Population Apoptotic (%)” value [9] was 100%. For the same compound, the “Population Fragmented Nuclei (%)” value [9] was 17%, the “Population Healthy Nuclei (%)” value [9] was 70% and the “Population Hoechst High Intensity Objects (%)” value [9] was 2%. The “Population Membrane Permeable-Phenotype (%)” value [9] was 4%, the “Population Mitochondria Different-Phenotype (%)” value [9] was 1% and the “Population Mitotic Cells (%)” value [9] was 0%. The “Population Normal (%)” value [9] was 97%, the “Population Pyknosed Nuclei (%)” value [9] was 11% and the “Population Tubulin-Different-Phenotype (%)” value [9] was 2%. For the same compound, the “Total Cell Count” value [9] was 394, the “Population Apoptotic (%)” value [10] was 89% and the “Population Fragmented Nuclei (%)” value [10] was 29%. For the same compound, the “Population Healthy Nuclei (%)” value [10] was 57%, the “Population Hoechst High Intensity Objects (%)” value [10] was 5% and the “Population Membrane Permeable-Phenotype (%)” value [10] was 12%. The “Population Mitochondria Different-Phenotype (%)” value [10] was 8%, the “Population Mitotic Cells (%)” value [10] was 10% and the “Population Normal (%)” value [10] was 94%. The “Population Pyknosed Nuclei (%)” value [10] was 13%, the “Population Tubulin-Different-Phenotype (%)” value [10] was 4% and the “Total Cell Count” value [10] was 149. For the same compound, the “Population Apoptotic (%)” value [11] was 85%, the “Population Fragmented Nuclei (%)” value [11] was 18% and the “Population Healthy Nuclei (%)” value [11] was 69%. For the same compound, the “Population Hoechst High Intensity Objects (%)” value [11] was 3%, the “Population Membrane Permeable-Phenotype (%)” value [11] was 8% and the “Population Mitochondria Different-Phenotype (%)” value [11] was 3%. The “Population Mitotic Cells (%)” value [11] was 14%, the “Population Normal (%)” value [11] was 96% and the “Population Pyknosed Nuclei (%)” value [11] was 12%. For the same compound, the “Population Tubulin-Different-Phenotype (%)” value [11] was 3%, the “Total Cell Count” value [11] was 398 and the “Population Fragmented Nuclei (%)” value [12] was 15%. For the same compound, the “Population Membrane Permeable-Phenotype (%)” value [12] was 16%, the “Population Mitochondria Different-Phenotype (%)” value [12] was 10% and the “Population Pyknosed Nuclei (%)” value [12] was 14%. The “Population Tubulin-Different-Phenotype (%)” value [12] was 8% and the “Total Cell Count” value [12] was 189.
